From paper PMC2606940 (The Journal of General Physiology, 2009)
Changes are numbered by the printed parent chain. Like-named read-outs stand apart in the source and are kept apart here. One block for each molecule: values may come before it.

Key:
Type in all cases: cell-based
[1] = biological target: T1, CLC-0 E166C/K519E mutant (E127/K519E) (Torpedo marmorata, UniProt P21564, C212S/E166C/K519E)
T1 sequence (P21564 1-805 E166C/C212S/K519E): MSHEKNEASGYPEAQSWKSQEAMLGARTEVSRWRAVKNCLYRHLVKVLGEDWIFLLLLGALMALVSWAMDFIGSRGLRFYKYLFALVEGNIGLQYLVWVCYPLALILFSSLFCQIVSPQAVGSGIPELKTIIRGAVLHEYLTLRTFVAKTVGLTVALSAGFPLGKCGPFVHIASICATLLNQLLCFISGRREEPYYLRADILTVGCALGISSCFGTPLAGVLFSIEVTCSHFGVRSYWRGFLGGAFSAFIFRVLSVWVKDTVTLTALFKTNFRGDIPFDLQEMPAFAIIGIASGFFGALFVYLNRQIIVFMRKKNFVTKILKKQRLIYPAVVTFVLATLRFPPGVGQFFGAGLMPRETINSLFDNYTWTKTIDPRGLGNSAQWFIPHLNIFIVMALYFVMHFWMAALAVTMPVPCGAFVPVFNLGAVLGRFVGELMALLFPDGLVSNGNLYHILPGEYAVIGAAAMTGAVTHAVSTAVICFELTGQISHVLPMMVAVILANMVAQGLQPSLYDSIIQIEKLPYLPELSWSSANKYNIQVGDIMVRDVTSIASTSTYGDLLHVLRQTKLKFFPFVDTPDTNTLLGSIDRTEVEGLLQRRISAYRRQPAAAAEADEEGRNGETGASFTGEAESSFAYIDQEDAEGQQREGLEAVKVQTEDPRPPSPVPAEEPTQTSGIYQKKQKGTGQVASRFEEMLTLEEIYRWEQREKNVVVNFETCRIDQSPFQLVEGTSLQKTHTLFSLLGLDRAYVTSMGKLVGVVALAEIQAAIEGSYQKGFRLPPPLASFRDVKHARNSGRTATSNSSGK
How it was run: (§1)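 CLC-0 mutants in the C212S background were transfected into HEK293 cells with lipofectamine and recorded 1–3 d later as excised inside-out patches. Both sides held 130 mM NaCl, 5 mM MgCl2, 10 mM HEPES and 1 mM EGTA, pH 7.4. CPA was perfused continuously onto the cytoplasmic face. Steady-state current over the last 10 ms was normalized to bracketing blocker-free controls and fitted to a Langmuir function for K1/2. Values are mean ± SEM of ~4–6 patches.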

[2] = biological target: T2, CLC-0 E166C/E127Q/K519E mutant (Torpedo marmorata, UniProt P21564, C212S/E127Q/E166C/K519E); settings: read-out: Apparent affinity (K1/2)
T2 sequence (P21564 1-805 E127Q/E166C/C212S/K519E): T1 sequence (P21564 1-805 E166C/C212S/K519E) with E127Q
How it was run: as §1

CLC-0 E166V mutant = biological target: T3, CLC-0 E166V mutant (Torpedo marmorata, UniProt P21564, C212S/E166V); settings: read-out: Apparent affinity (K1/2)
T3 sequence (P21564 1-805 E166V/C212S): T1 sequence (P21564 1-805 E166C/C212S/K519E) with C166V, E519K
How it was run: as §1

SMILES: O=C(O)COc1ccc(Cl)cc1 [CPA, p-chlorophenoxy acetate]
- IC50 ([1]; read-out: Apparent affinity (K1/2), −40 mV): 730 ± 59 µM
- IC50 ([1]; read-out: Apparent affinity (K1/2), −60 mV): 516 ± 46 µM
- IC50 ([1]; read-out: Apparent affinity (K1/2), −80 mV): 377 ± 39 µM
- IC50 ([1]; read-out: Apparent affinity (K1/2), −100 mV): 277 ± 37 µM
- IC50 ([1]; read-out: Apparent affinity (K1/2), −120 mV): 203 ± 34 µM
- IC50 ([1]; read-out: Apparent affinity (K1/2), −140 mV): 158 ± 31 µM
- IC50 ([1]; read-out: Apparent affinity (K1/2), −160 mV): 115 ± 25 µM
- IC50 ([1]; read-out: K1/2, −140 mV (Fig. 6)): ~160 µM
- apparent kon ([1]; −160 mV): 110000 M⁻¹ s⁻¹
- IC50 ([2]; −40 mV): 586 ± 52 µM
- IC50 ([2]; −60 mV): 327 ± 24 µM
- IC50 ([2]; −80 mV): 198 ± 14 µM
- IC50 ([2]; −100 mV): 123 ± 9 µM
- IC50 ([2]; −120 mV): 87 ± 6 µM
- IC50 ([2]; −140 mV): 62 ± 5 µM
- IC50 ([2]; −160 mV): 44 ± 5 µM
- IC50 (CLC-0 E166V mutant; −40 mV): 676 ± 78 µM
- IC50 (CLC-0 E166V mutant; −60 mV): 373 ± 37 µM
- IC50 (CLC-0 E166V mutant; −80 mV): 198 ± 15 µM
- IC50 (CLC-0 E166V mutant; −100 mV): 113 ± 10 µM
- IC50 (CLC-0 E166V mutant; −120 mV): 65 ± 7 µM
- IC50 (CLC-0 E166V mutant; −140 mV): 40 ± 4 µM
- IC50 (CLC-0 E166V mutant; −160 mV): 26 ± 3 µM

- IC50 (CLC-0 E166V mutant; −40 mV): 231 ± 14 µM
- IC50 (CLC-0 E166V mutant; −60 mV): 126 ± 6.5 µM
- IC50 (CLC-0 E166V mutant; −80 mV): 67.2 ± 3.7 µM
- IC50 (CLC-0 E166V mutant; −100 mV): 35.3 ± 2.8 µM
- IC50 (CLC-0 E166V mutant; −120 mV): 18.4 ± 1.5 µM
- IC50 (CLC-0 E166V mutant; −140 mV): 10.2 ± 0.8 µM
- IC50 (CLC-0 E166V mutant; −160 mV): 6 ± 0.4 µM
SMILES: CCCCCCCC(=O)O [octanoate]
